The values below come from ChEMBL document CHEMBL1687824, “Overexpression of patA and patB, which encode ABC transporters, is associated with fluoroquinolone resistance in clinical isolates of Streptococcus pneumoniae” (2011).

What all share (format): functional
Assay [1] deals with Streptococcus pneumoniae. As to the kind of experiment: Antibacterial activity against fluoroquinolone, dye-resistant Streptococcus pneumoniae by standardized agar doubling dilution method in presence of 20 ug/ml reserpine efflux pump inhibitor. In a few lines: (§1)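 MIC by agar doubling dilution following BSAC guidelines. Strains grown in brain heart infusion broth 24 h at 37°C in 5% CO2. Where an efflux pump inhibitor applies, MIC redetermined with reserpine at 20 μg/ml or sodium orthovanadate at 50 μM. Synergy taken as a fall in MIC of ≥2 dilutions with inhibitor present. Dye resistance defined relative to R6 (both dyes ≥2 dilutions higher).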

The subject of assay [2] is Streptococcus pneumoniae. In words: Antibacterial activity against fluoroquinolone, dye-resistant Streptococcus pneumoniae by standardized agar doubling dilution method. The procedure, abridged:
as §1

The subject of assay [3] is Streptococcus pneumoniae. As to the kind of experiment: Antibacterial activity against wild type Streptococcus pneumoniae R6 by standardized agar doubling dilution method in presence of 20 ug/ml reserpine efflux pump inhibitor. The procedure, abridged: as §1
For assay [4], the system named is Streptococcus pneumoniae. In words: Antibacterial activity against wild type Streptococcus pneumoniae M3 NCTC 7466 type 2 by standardized agar doubling dilution method in presence of 20 ug/ml reserpine efflux pump inhibitor. In a few lines:
as §1

Assay [5] has as its system Streptococcus pneumoniae. In words: Antibacterial activity against wild type Streptococcus pneumoniae M4 NCTC 7465 type 1 by standardized agar doubling dilution method in presence of 20 ug/ml reserpine efflux pump inhibitor. In a few lines:
as §1

For assay [6], the system named is Streptococcus pneumoniae. In words: Antibacterial activity against wild type Streptococcus pneumoniae R6 by standardized agar doubling dilution method. The procedure, abridged:
as §1

Assay [7] relates to Streptococcus pneumoniae. As to the kind of experiment: Antibacterial activity against wild type Streptococcus pneumoniae M4 NCTC 7465 type 1 by standardized agar doubling dilution method. In a few lines: as §1
Assay [8] deals with Streptococcus pneumoniae. As to the kind of experiment: Antibacterial activity against wild type Streptococcus pneumoniae M3 NCTC 7466 type 2 by standardized agar doubling dilution method. In a few lines: as §1
For assay [9], the system named is Streptococcus pneumoniae. In words: Antibacterial activity against fluoroquinolone-resistant Streptococcus pneumoniae by standardized agar doubling dilution method. In a few lines:
as §1

In assay [10] the test system is Streptococcus pneumoniae. As to the kind of experiment: Antibacterial activity against fluoroquinolone-resistant Streptococcus pneumoniae by standardized agar doubling dilution method in presence of 20 ug/ml reserpine efflux pump inhibitor. The procedure, abridged:
as §1

For assay [11], the system named is Streptococcus pneumoniae. As to the kind of experiment: Antibacterial activity against dye-resistant Streptococcus pneumoniae by standardized agar doubling dilution method. The procedure, abridged:
as §1

In assay [12] the test system is Streptococcus pneumoniae. As to the kind of experiment: Antibacterial activity against dye-resistant Streptococcus pneumoniae by standardized agar doubling dilution method in presence of 20 ug/ml reserpine efflux pump inhibitor. In a few lines:
as §1

In assay [13] the test system is Streptococcus pneumoniae. In words: Antibacterial activity against fluoroquinolone, dye-susceptible Streptococcus pneumoniae by standardized agar doubling dilution method. In a few lines: as §1
The test system of assay [14] is Streptococcus pneumoniae. As to the kind of experiment: Antibacterial activity against fluoroquinolone, dye-susceptible Streptococcus pneumoniae by standardized agar doubling dilution method in presence of 20 ug/ml reserpine efflux pump inhibitor. In a few lines:
as §1

≈ marks a conversion by molar mass, not a printed value.

For `CCn1cc(C(=O)O)c(=O)c2cc(F)c(N3CCNCC3)cc21` [NORFLOXACIN], the MIC90 turned out to be 8 µg/mL in the assay with Streptococcus pneumoniae [1]; 32 µg/mL (≈ 100 µM) against Streptococcus pneumoniae [2]; 32 µg/mL (≈ 100 µM) against Streptococcus pneumoniae [9]; 8 µg/mL in the assay on Streptococcus pneumoniae [10]; 4 µg/mL (≈ 12.5 µM) with Streptococcus pneumoniae [11]; 1 µg/mL in the assay on Streptococcus pneumoniae [12]. In addition, the figures for the MIC90 against Streptococcus pneumoniae [13] and in the assay with Streptococcus pneumoniae [14] were 4 µg/mL (≈ 12.5 µM) and 1 µg/mL, respectively. Besides, the MIC amounted to 2 µg/mL in the assay on Streptococcus pneumoniae [3]; 2 µg/mL in the assay on Streptococcus pneumoniae [4]; 4 µg/mL in the assay with Streptococcus pneumoniae [5]; 4 µg/mL (≈ 12.5 µM) with Streptococcus pneumoniae [6]; 8 µg/mL (≈ 25.1 µM) with Streptococcus pneumoniae [7]; 4 µg/mL (≈ 12.5 µM) in the assay on Streptococcus pneumoniae [8]. Also, the figures for the MIC in the assay with Streptococcus pneumoniae [11], in the assay on Streptococcus pneumoniae [12] and in the assay with Streptococcus pneumoniae [14] were 4 µg/mL (≈ 12.5 µM), 1 µg/mL and 1 µg/mL, respectively.
